Test results reported in ChEMBL document CHEMBL1140690, “5-((4-Aminopiperidin-1-yl)methyl)pyrrolotriazine dual inhibitors of EGFR and HER2 protein tyrosine kinases” (Bioorg Med Chem Lett, 2007).
The source made the active and inactive calls. The calls are words filed in the database; no cut-off is given here.

Tests used:
[1] = AUC (0 to 4 hrs) in BALB/c mouse at 50 mg/kg, po after 4 hrs; type: ADME, organism-based; design: time < 4 hr, dose 50 mg/kg, route oral; conditions: plasma
NCI-N87 [2] = experiment: Antiproliferative activity against human N87 cells
HT-29 = experiment: Antiproliferative activity against human HT29 cells; type: functional, cell-based
Method in brief: (§1)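 HT29 (colon carcinoma) and A2780 (ovarian carcinoma) lines, stated not to rely on EGFR or HER2 signalling, serve as counter-screen lines; proliferation IC50 reported.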

[3] = Drug level in BALB/c mouse plasma at 50 mg/kg, po after 4 hrs; type: ADME, organism-based; design: dose 50 mg/kg, route oral
Method in brief: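 Single oral 50 mg/kg dose in Tween 80/PEG400/water (10/40/50, v/v/v) to three male Balb/C mice; plasma concentration at 4 h averaged, AUC0–4h also derived.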

Liver = experiment: Metabolic stability in mouse liver microsomes at 3 uM after 10 mins in presence of NADPH; type: ADME, Microsome
Method in brief: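 Mouse liver microsomes with NADPH; compound at 3 µM, incubated 10 min; metabolic rate expressed as nmol/min/mg protein.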

A2780 = experiment: Antiproliferative activity against human A2780 cells; type: functional, cell-based; method in brief: as §1
GEO = experiment: Antitumor activity against human GEO cells xenografted in athymic mouse at 180 mg/kg, sc QD after 10 days; type: functional, organism-based; design: dose 180 mg/kg
[4] = molecular target: Epidermal growth factor receptor (Homo sapiens, UniProt P00533); experiment: Inhibition of human recombinant EGFR expressed in insect Sf9 cells
Sequence of Epidermal growth factor receptor (P00533 whole entry): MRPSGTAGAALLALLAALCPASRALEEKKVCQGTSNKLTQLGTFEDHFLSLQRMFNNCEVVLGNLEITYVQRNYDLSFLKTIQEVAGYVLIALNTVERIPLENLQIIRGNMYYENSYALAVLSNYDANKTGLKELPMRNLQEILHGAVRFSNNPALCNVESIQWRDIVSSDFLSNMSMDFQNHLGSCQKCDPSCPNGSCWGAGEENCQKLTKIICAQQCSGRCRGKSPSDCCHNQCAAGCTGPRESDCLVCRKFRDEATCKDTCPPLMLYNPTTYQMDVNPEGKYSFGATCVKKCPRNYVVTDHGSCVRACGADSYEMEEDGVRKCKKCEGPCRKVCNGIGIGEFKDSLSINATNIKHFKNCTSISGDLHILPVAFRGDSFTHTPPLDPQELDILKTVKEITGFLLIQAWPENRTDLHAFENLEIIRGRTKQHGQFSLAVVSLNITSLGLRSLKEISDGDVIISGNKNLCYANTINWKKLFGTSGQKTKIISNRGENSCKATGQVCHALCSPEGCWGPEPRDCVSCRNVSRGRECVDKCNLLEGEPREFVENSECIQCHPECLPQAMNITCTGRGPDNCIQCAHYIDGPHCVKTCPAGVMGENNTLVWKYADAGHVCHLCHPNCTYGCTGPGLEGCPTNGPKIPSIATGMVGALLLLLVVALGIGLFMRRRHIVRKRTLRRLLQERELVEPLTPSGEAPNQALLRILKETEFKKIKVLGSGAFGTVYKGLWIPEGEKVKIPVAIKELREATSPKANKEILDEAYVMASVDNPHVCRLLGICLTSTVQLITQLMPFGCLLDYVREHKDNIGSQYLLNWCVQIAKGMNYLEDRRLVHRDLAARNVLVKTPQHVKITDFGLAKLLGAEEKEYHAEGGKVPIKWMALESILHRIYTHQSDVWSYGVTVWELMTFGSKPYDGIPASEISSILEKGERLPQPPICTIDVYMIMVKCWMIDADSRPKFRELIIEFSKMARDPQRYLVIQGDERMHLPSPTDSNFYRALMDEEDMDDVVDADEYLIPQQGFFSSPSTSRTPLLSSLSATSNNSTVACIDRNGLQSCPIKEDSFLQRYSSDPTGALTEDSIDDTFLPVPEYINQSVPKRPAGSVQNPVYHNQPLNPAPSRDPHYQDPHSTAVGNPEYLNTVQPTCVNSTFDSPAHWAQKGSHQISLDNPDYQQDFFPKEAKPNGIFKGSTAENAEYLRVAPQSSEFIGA

[5] = molecular target: Receptor tyrosine-protein kinase erbB-2 (Homo sapiens, UniProt P04626); experiment: Inhibition of human recombinant HER2 expressed in insect Sf9 cells
Sequence of Receptor tyrosine-protein kinase erbB-2 (P04626 whole entry): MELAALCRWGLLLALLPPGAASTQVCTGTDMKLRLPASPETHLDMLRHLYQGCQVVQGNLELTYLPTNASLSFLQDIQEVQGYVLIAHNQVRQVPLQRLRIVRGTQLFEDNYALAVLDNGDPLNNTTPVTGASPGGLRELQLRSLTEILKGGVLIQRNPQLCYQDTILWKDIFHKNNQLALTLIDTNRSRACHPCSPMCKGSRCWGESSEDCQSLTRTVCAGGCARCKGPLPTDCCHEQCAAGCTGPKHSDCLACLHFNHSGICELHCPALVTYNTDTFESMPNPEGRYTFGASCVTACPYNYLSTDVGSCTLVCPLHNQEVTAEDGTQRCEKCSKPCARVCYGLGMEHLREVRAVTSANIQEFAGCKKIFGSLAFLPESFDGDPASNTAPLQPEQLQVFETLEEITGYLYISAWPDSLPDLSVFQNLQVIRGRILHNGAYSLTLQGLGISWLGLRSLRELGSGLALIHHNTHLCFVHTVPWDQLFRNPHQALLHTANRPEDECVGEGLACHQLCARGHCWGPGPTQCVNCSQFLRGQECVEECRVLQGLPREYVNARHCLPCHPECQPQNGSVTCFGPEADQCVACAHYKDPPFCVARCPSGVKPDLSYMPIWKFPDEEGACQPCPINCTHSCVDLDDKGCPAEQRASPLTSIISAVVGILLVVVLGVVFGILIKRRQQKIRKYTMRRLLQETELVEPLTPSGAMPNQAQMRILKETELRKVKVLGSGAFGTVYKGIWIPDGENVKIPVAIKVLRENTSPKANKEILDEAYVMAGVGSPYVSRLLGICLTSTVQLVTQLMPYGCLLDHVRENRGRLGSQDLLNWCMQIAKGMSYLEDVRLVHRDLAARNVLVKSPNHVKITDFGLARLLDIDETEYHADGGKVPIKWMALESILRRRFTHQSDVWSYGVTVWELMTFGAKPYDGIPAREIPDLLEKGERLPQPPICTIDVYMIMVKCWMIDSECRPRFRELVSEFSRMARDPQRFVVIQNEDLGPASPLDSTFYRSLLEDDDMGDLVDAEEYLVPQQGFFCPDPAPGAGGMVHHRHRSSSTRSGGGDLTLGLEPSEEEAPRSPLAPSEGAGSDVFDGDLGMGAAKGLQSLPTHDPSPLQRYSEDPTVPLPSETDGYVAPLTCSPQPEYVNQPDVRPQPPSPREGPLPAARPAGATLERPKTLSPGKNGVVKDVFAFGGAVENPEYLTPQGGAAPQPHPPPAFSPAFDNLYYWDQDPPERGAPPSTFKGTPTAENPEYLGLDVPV

[6] = Antitumor activity against human GEO cells xenografted in athymic mouse at 135 mg/kg, sc BID after 14 days; type: functional; conditions: 336 h, route subcutaneous
NCI-N87 [7] = experiment: Antitumor activity against human N87 cells xenografted in athymic mouse at 180 mg/kg, po QD after 21 days; conditions: 504 h; for minimal effective dose at 180 mg/kg: read-out: MED
[8] = molecular target: Tyrosine-protein kinase Lck (Homo sapiens, UniProt P06239); experiment: Inhibition of LCK
Sequence of Tyrosine-protein kinase Lck (P06239 whole entry): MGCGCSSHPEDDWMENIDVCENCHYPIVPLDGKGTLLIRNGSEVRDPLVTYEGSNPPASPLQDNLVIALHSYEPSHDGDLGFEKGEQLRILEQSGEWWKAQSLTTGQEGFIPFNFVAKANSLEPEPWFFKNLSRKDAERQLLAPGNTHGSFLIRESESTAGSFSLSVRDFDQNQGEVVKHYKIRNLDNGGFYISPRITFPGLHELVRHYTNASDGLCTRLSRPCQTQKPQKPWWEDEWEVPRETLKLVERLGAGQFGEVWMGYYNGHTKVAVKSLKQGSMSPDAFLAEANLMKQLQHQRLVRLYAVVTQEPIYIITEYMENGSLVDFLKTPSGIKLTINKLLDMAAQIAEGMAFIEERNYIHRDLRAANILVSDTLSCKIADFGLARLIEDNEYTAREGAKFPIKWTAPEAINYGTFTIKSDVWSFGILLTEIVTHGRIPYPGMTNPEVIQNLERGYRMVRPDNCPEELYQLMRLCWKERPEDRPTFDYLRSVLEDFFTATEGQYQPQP

[9] = molecular target: Vascular endothelial growth factor receptor 2 (Homo sapiens, UniProt P35968); experiment: Inhibition of VEGFR2
Sequence of Vascular endothelial growth factor receptor 2 (P35968 whole entry): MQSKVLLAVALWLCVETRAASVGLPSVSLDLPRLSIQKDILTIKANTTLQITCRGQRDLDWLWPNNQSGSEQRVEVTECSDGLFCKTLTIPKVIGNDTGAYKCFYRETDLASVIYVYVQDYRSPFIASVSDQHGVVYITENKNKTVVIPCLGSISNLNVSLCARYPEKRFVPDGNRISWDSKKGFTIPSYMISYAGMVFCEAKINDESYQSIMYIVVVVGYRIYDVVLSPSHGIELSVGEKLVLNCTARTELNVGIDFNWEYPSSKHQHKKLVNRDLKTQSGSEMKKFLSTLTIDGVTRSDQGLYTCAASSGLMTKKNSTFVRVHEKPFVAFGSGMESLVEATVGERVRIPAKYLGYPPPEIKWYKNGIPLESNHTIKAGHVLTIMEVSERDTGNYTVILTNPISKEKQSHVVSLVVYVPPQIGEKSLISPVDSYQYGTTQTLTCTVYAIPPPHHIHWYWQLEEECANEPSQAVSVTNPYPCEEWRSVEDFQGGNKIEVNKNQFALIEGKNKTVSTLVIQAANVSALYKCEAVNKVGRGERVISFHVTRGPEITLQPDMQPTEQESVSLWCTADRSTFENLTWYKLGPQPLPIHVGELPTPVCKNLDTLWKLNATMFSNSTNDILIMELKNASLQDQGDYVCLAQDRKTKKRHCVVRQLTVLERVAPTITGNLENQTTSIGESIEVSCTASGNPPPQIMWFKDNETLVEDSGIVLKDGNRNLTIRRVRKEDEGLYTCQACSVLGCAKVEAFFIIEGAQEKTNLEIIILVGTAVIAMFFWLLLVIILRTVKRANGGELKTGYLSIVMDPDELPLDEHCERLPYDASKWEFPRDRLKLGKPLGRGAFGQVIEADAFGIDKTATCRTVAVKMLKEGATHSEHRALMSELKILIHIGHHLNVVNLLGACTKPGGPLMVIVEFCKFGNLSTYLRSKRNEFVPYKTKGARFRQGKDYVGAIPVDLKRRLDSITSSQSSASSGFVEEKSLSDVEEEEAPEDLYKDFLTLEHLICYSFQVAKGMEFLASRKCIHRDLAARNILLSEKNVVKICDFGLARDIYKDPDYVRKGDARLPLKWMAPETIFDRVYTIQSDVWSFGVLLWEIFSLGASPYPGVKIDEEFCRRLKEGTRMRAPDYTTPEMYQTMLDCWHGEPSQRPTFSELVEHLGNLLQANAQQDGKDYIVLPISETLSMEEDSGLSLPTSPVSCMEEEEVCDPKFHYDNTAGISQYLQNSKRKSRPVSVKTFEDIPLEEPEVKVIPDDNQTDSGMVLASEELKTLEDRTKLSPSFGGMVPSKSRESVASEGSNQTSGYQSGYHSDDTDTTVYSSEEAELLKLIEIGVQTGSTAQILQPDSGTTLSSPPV
Method in brief: (§2)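 Selectivity-panel kinase assays against each named kinase. IC50 reported as the mean of at least three determinations.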

[10] = molecular target: Hepatocyte growth factor receptor (Homo sapiens, UniProt P08581); experiment: Inhibition of Met; method in brief: as §2
[11] = Inhibition of PKA; design: species or system Homo sapiens
Method in brief: (§3)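 Kinase panel IC50s, each reported as the mean of at least three determinations.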

HT29 = experiment: Antiproliferative activity against human HT29 cells
CDK2/Cyclin E1 = CDK2/Cyclin E1 (Homo sapiens, UniProt P24941); experiment: Inhibition of CDK2; method in brief: as §2
[12] = Antitumor activity against human GEO cells xenografted in athymic mouse at 120 mg/kg, sc QD after 10 days
[13] = Antitumor activity against human GEO cells xenografted in athymic mouse at 240 mg/kg, […] after 10 days; type: functional; conditions: sc, 240 h
Method in brief: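 Established subcutaneous GEO human colon carcinoma xenografts in athymic mice. Compound given orally once daily for 10 days (QD × 10) in Tween 80–PEG400–water (10/40/50).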

MAP kinase p38 = MAP kinase p38 (Homo sapiens, UniProt O15264+Q15759+Q16539+P53778); experiment: Inhibition of p38; type: protein assay; method in brief: as §2
Protein kinase C (PKC) = experiment: Inhibition of PKC; design: species or system Homo sapiens; method in brief: as §3
NCI-N87 [14] = experiment: Antitumor activity against human N87 cells xenografted in athymic mouse at 240 mg/kg, sc QD after 21 days; type: functional; conditions: 504 h

AUC(0-t) at 4 h [1] [µM·h]	IC50 (HT-29) [nM]	concentration at 4 h [3] [µM]	IC50 (A2780) [nM]	IC50 [4] [nM]	IC50 [5] [nM]	Compound	IC50 (NCI-N87 [2]) [nM]	further results
22	> 5000	4.5	> 5000	190	34	NC1CCN(Cc2ccn3ncnc(Nc4ccc5c(cnn5Cc5cccnc5)c4)c23)CC1	86	metabolic rate (Liver): 0.01 nmol/min/mg
	3600		3600			Fc1cccc(Cn2ncc3cc(Nc4ncnn5ccc(CN6CCCNCC6)c45)ccc32)c1	110	inhibition in vivo at 135 mg/kg ([6]; dose 135 mg/kg): 78%; minimal effective dose ([6]; read-out: MED): 90 mg/kg; inhibition in vivo at 180 mg/kg (NCI-N87 [7]): 121%; minimal effective dose at 180 mg/kg (NCI-N87 [7]): 90 mg/kg
	> 5000		> 5000	530	190	NC1CCN(Cc2ccn3ncnc(Nc4ccc5c(cnn5Cc5ccncc5)c4)c23)CC1	470	
				38	32	NC1CCN(Cc2ccn3ncnc(Nc4ccc(OCc5cccc(F)c5)c(Cl)c4)c23)CC1	83	
9.9	> 5000	1.3	> 5000	19	13	Cc1cncc(Cn2ncc3cc(Nc4ncnn5ccc(CN6CCC(N)CC6)c45)ccc32)c1	36	metabolic rate (Liver): 0.06 nmol/min/mg; inhibition in vivo at 180 mg/kg (NCI-N87 [7]): 89%; minimal effective dose at 180 mg/kg (NCI-N87 [7]): 120 mg/kg; Activity (GEO): inactive
7.8	3500	1.8	3500		60	Cc1cncc(COc2ccc(Nc3ncnn4ccc(CN5CCC(N)CC5)c34)cc2Cl)c1	180	metabolic rate (Liver): 0 nmol/min/mg
				48	41	Fc1cccc(COc2ccc(Nc3ncnn4ccc(CN5CCCNCC5)c34)cc2Cl)c1	600	
	9500		9500	110	120	O=C(CO)NC1CCN(Cc2ccn3ncnc(Nc4ccc5c(cnn5Cc5cccc(F)c5)c4)c23)CC1	310	
	6500		6500	50	52	N[C@H]1CCN(Cc2ccn3ncnc(Nc4ccc5c(cnn5Cc5cccc(F)c5)c4)c23)C1	810	
	3900		3900	60	70	N[C@@H]1CCN(Cc2ccn3ncnc(Nc4ccc5c(cnn5Cc5cccc(F)c5)c4)c23)C1	830	
30	2700	7.5	2700	150	36	NC1CCN(Cc2ccn3ncnc(Nc4ccc(OCc5cccnc5)c(Cl)c4)c23)CC1	230	

The remaining lines, values behind:

Compound	AUC(0-t) at 4 h [1] [µM·h]	IC50 (HT-29) [nM]	concentration at 4 h [3] [µM]	IC50 (A2780) [nM]	IC50 [4] [nM]	IC50 [5] [nM]	IC50 (NCI-N87 [2]) [nM]	further results
NC1CCN(Cc2ccn3ncnc(Nc4ccc(OCc5cccc[n+]5[O-])c(Cl)c4)c23)CC1	15	> 5000	3.9	> 5000	70	18	110	metabolic rate (Liver): 0 nmol/min/mg; Activity (GEO): inactive
COc1cn2ncnc(Nc3ccc4c(cnn4Cc4cccc(F)c4)c3)c2c1CN1CCCNCC1					190	170	3700	
OCCNC1CCN(Cc2ccn3ncnc(Nc4ccc5c(cnn5Cc5cccc(F)c5)c4)c23)CC1		5400		5400		31	73	
NC1CCN(Cc2ccn3ncnc(Nc4ccc5c(cnn5Cc5cccc(F)c5)c4)c23)CC1	14	4300	2.7		35	23	35	IC50 [8]: 710 nM; IC50 [9]: 480 nM; IC50 [10]: 3900 nM; IC50 [11]: > 50000 nM; metabolic rate (Liver): 0.05 nmol/min/mg; IC50 (HT29): 4300 nM; IC50 (CDK2/Cyclin E1): 1900 nM; MED [12]: 120 mg/kg; inhibition in vivo at 240 mg/kg [13]: 85%; inhibition in vivo at 180 mg/kg (NCI-N87 [7]): 133%; minimal effective dose at 180 mg/kg (NCI-N87 [7]): 60 mg/kg; IC50 (MAP kinase p38): > 50000 nM; IC50 (Protein kinase C (PKC)): 2200 nM
NC1CCN(Cc2ccn3ncnc(Nc4ccc(OCc5cnccn5)c(Cl)c4)c23)CC1	21	3500	6.3	3500	32	26	72	metabolic rate (Liver): 0.12 nmol/min/mg; inhibition in vivo at 180 mg/kg (NCI-N87 [7]): 63%; minimal effective dose at 180 mg/kg (NCI-N87 [7]): 180 mg/kg; Activity (GEO): inactive
CN(C)C1CCN(Cc2ccn3ncnc(Nc4ccc5c(cnn5Cc5cccc(F)c5)c4)c23)CC1		7600		7600	100	110	450	
CNC1CCN(Cc2ccn3ncnc(Nc4ccc5c(cnn5Cc5cccc(F)c5)c4)c23)CC1		7300		7300	63	54	78	
COc1cn2ncnc(Nc3ccc4c(cnn4Cc4cccc(F)c4)c3)c2c1CN1CCC(N)CC1					40	43	430	
CS(=O)(=O)CCNC1CCN(Cc2ccn3ncnc(Nc4ccc5c(cnn5Cc5cccc(F)c5)c4)c23)CC1					200	190	700	
NCC1CCN(Cc2ccn3ncnc(Nc4ccc5c(cnn5Cc5cccc(F)c5)c4)c23)CC1		2900		2900	35	38	140	
NC1CCN(Cc2ccn3ncnc(Nc4ccc5c(cnn5Cc5ccccn5)c4)c23)CC1	3.6	> 10000	1.6	> 10000	47	35	120	metabolic rate (Liver): 0.01 nmol/min/mg
CC(=O)NC1CCN(Cc2ccn3ncnc(Nc4ccc5c(cnn5Cc5cccc(F)c5)c4)c23)CC1		> 10000			380	180	290	IC50 (HT29): > 10000 nM
Fc1cccc(Cn2ncc3cc(Nc4ncnn5ccc(COC[C@@H]6CNCCO6)c45)ccc32)c1		8700						IC50 [11]: > 50000 nM
Fc1cccc(Cn2ncc3cc(Nc4ncnn5ccc(CNC6CCNCC6)c45)ccc32)c1		5000		5000	110	76	1150	
CC1(N)CCN(Cc2ccn3ncnc(Nc4ccc5c(cnn5Cc5cccc(F)c5)c4)c23)CC1		6100			50	43	70	IC50 (HT29): 6100 nM
NC1CCN(Cc2ccn3ncnc(Nc4ccc(OCc5ccccn5)c(Cl)c4)c23)CC1	13	2000	3.7	2000	36	22	58	metabolic rate (Liver): 0.04 nmol/min/mg; inhibition in vivo at 240 mg/kg (NCI-N87 [14]; dose 240 mg/kg): 110%; minimal effective dose (NCI-N87 [14]; read-out: MED): 120 mg/kg
